# According to ChEMBL document CHEMBL4038331 (J Med Chem, 2017):
# pIC50: −log10 of the molar value. Calls of active or inactive are those of the source. No cut-off for these calls is given here.
# Tests used:
# Liver [1] = assay: Decrease in oxidative phosphorylation efficiency in rat liver mitochondria assessed as reduction in respiratory control ratio after 5 mins in presence of glutamate/malate; type: functional
# How it was run: (§1)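 Glutamate/malate (10/5 mM) or succinate (5 mM) was the substrate, with compound 2.5–10 μM for 5 min (state 2). ADP was added (125 nmol glutamate/malate; 75 nmol succinate), then oligomycin 2 μg/mL, then FCCP 1 μM. RCR and ADP/O were calculated. Seven experiments.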
# [2] = Lipophilicity of compound in Ag/AgCl-NaCl containing PET membrane assessed as tranfer potential at pH 7; type: physicochemical
# How it was run: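 Transfer across a liquid–liquid interface on a microporous PET membrane, with 1,6-dichlorohexane organic phase containing BTPPATPBCl. A gelled 2 mM BTPPACl + 2 mM NaCl reference was used, with 10 mM Tris-HCl pH 7.0 aqueous electrolyte.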
# Liver [3] = assay: Drug uptake in rat liver extra-mitochondria at 1 uM in presence of succinate/valinomycin by TPP+-based electrode assay; type: ADME, tissue-based
# How it was run: (§2)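 TPP+-selective electrode with rat liver mitochondria (0.5 mg/mL) in 120 mM KCl, 10 mM HEPES pH 7.2, 1 mM EGTA at 37 °C with rotenone 1.5 μM. Five 1 μM additions calibrated the electrode, then succinate 10 mM was added, then valinomycin 0.2 μg/mL. The accumulation ratio assumed a matrix volume of ~0.5 μL/mg with a binding correction.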
# Liver [4] = assay: Induction of ADP-stimulated respiration in rat liver mitochondria after 5 mins in presence of succinate; type: functional; how it was run: as §1
# [5] = Antioxidant activity assessed as ABTS radical scavenging activity measured each minute for 15 mins by spectrophotometric analysis; type: functional
# How it was run: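 ABTS•+ generated from 7 mM ABTS plus potassium persulfate, held 16 h dark at room temperature, then diluted in ethanol to absorbance 0.72 ± 0.02. Ethanolic test solutions (10–500 μM) were added to radical solution in triplicate. Inhibition was taken against an ethanol blank (100% radical), and IC50 was read from dose–response curves.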
# [6] = Antioxidant activity assessed as GO radical scavenging activity measured for 30 mins in absence of light; type: functional
# How it was run: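 Ethanolic GO• (5 mM stock) diluted to absorbance 1.00 ± 0.02 at 428 nm. Test solutions (5–75 μM in ethanol) were added in triplicate and read at 428 nm at room temperature. Inhibition was taken against an ethanol blank (100% radical).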
# Liver [7] = assay: Induction of basal oxygen consumption under nonphosphorylative conditions in rat liver mitochondria after 5 mins in presence of glutamate/malate; type: functional; how it was run: as §1
# Liver [8] = assay: Induction of basal oxygen consumption under nonphosphorylative conditions in rat liver mitochondria after 5 mins in presence of succinate; type: functional; how it was run: as §1
# Liver [9] = assay: Induction of ADP-stimulated respiration in rat liver mitochondria after 5 mins in presence of glutamate/malate; type: functional; how it was run: as §1
# Liver [10] = assay: Induction of basal respiration in rat liver mitochondria measured 5 mins after ADP phosphorylation in presence of glutamate/malate; type: functional; how it was run: as §1
# Liver [11] = assay: Decrease in oxidative phosphorylation efficiency in rat liver mitochondria assessed as reduction in coupling between ATP systhesis and oxygen consumption after 5 mins in presence of succinate; type: functional; how it was run: as §1
# Liver [12] = assay: Increase in oligomycin-inhibited respiration in rat liver mitochondria after 5 mins in presence of succinate; type: functional; how it was run: as §1
# [13] = Antioxidant activity assessed as DPPH radical scavenging activity measured every minute for 45 mins; type: functional
# How it was run: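 DPPH• ethanolic solution diluted to absorbance 0.72 ± 0.02 at 515 nm. Ethanolic test solutions (50–500 μM) were added in triplicate and read at 515 nm. Inhibition was taken against an ethanol blank (100% radical), and IC50 was read from dose–response curves.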
# Liver [14] = assay: Decrease in oxidative phosphorylation efficiency in rat liver mitochondria assessed as reduction in coupling between ATP systhesis and oxygen consumption after 5 mins in presence of glutamate/malate; type: functional; how it was run: as §1
# Liver [15] = assay: Induction of basal respiration in rat liver mitochondria measured 5 mins after ADP phosphorylation in presence of succinate; type: functional; how it was run: as §1
# [16] = Redox potential of compound in Ag/AgCl-NaCl containing phosphate buffer at 0.1 mM at pH 7.4 by cyclic voltammetric analysis
# How it was run: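 Voltammetry used a glassy carbon working electrode, Pt counter and Ag/AgCl reference. Compound was at 0.1 mM final (10 mM ethanolic stock) in pH 7.4 potassium phosphate electrolyte.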
# Liver [17] = assay: Ratio of drug level in rat liver intra-mitochondria to extra-mitochondria at 1 uM in presence of succinate/valinomycin by TPP+-based electrode assay; type: ADME, tissue-based; how it was run: as §2
# Liver [18] = assay: Antioxidant activity in rat liver mitochondria assessed as inhibition of FeSO4/H2O2-induced lipid peroxidation at 5 uM preincubated for 5 mins followed by FeSO4/H2O2 addition for 15 mins by TBARS-based fluorescence assay; type: functional
# How it was run: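 Rat liver mitochondria (2 mg protein/mL) in 100 mM KCl, 10 mM Tris-HCl pH 7.6 with glutamate/malate at 37 °C. After 5 min with compound (5 μM), 100 μM FeSO4/500 μM H2O2/5 mM ascorbate was added for 15 min. Butylated hydroxytoluene, perchloric acid and thiobarbituric acid were added, then heated 15 min at 100 °C. Read-out as % of control, three experiments.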
# [19] = Iron chelating activity in ammonium acetate buffer assessed as inhibition of [Fe(ferrozine)3]2+ formation at 100 uM at pH 6.7 measured after 10 mins by spectrophotometric analysis
# How it was run: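 Ferrozine assay in ammonium acetate buffer pH 6.7. Compound (100 μM) plus ammonium iron(II) sulfate (20 μM) for 10 min, read at 562 nm. Ferrozine was added, incubated 10 min at 37 °C, and re-read at 562 nm. The first reading was subtracted, with a DMSO blank and EDTA = 100%. Three experiments.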
# Liver [20] = assay: Increase in oligomycin-inhibited respiration in rat liver mitochondria after 5 mins in presence of glutamate/malate; type: functional; how it was run: as §1
# Liver [21] = assay: Drug uptake in rat liver intra-mitochondria at 1 uM in presence of succinate/valinomycin by TPP+-based electrode assay; type: ADME, tissue-based; how it was run: as §2
# [22] = Induction of mPTP in energized rat liver mitochondria at 2.5 to 10 uM after 5 mins in presence of succinate by spectrophotometric analysis
# Rattus norvegicus [23] = species: Rattus norvegicus; assay: Inhibition of mPTP in energized rat liver mitochondria at 10 uM after 5 mins in presence of succinate by spectrophotometric analysis
# How it was run: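 Ca2+ (15–50 μM, titrated daily) added to trigger mPTP, with cyclosporin A as control. Swelling followed as light scattering at 540 nm with stirring at 37 °C. Reported as Δabsorbance; mean ± SEM, n=3.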
# Liver [24] = assay: Induction of membrane hyperpolarization in rat liver mitochondria assessed as change in repolarization potential at 2.5 uM; type: functional
# How it was run: (§3)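 Safranine (5 μM) fluorescence (ex 495/em 586 nm) at 25 °C. Rat liver mitochondria (0.5 mg/2 mL) were in 200 mM sucrose, 1 mM KH2PO4, 10 mM Tris pH 7.4, 10 μM EGTA with glutamate/malate or succinate, after 5 min with 2.5–10 μM. ADP 25 nmol depolarised, then FCCP 1 μM was added. A valinomycin calibration in K+-free medium was used, five experiments.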
# Liver [25] = assay: Antioxidant activity in rat liver mitochondria assessed as inhibition of ADP/FeSO4-induced lipid peroxidation at 5 uM preincubated for 5 mins followed by ADP/FeSO4 addition; type: functional
# How it was run: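 Rat liver mitochondria (2 mg) in 100 mM KCl, 10 mM Tris-HCl pH 7.6, with glutamate/malate (5/2.5 mM) at 37 °C. After 5 min with compound (5 μM), peroxidation was started with ADP/0.1 mM FeSO4. The lag phase of O2 consumption was measured by Clark electrode and expressed as % of control. Six experiments.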
# Rattus norvegicus [26] = species: Rattus norvegicus; assay: Inhibition of mPTP in energized rat liver mitochondria at 2.5 to 10 uM after 5 mins in presence of succinate by spectrophotometric analysis
# Liver [27] = assay: Inhibition of ADP-induced membrane depolarization in succinate energized rat liver mitochondria at 10 uM preincubated for 5 mins followed by ADP addition measured by safranine-based spectrofluorometric analysis; type: functional, tissue-based; how it was run: as §3
SMILES,Activity (Liver [1]),Activity [2] [V],Drug uptake (Liver [3]) [µM],Activity (Liver [4]),pIC50 [5],pIC50 [6],Activity (Liver [7]),Activity (Liver [8]),Activity (Liver [9]),Activity (Liver [10]),Activity (Liver [11]),Activity (Liver [12]),pIC50 [13],Activity (Liver [14]),Activity (Liver [15]),Activity [16] [V],Ratio (Liver [17]),Activity (Liver [20]),Drug uptake (Liver [21]) [mM],Activity [22],also measured
CS(=O)(=O)[O-].O=C(/C=C/c1ccc(O)c(O)c1)NCCCCCC[P+](c1ccccc1)(c1ccccc1)c1ccccc1,Dose-dependent effect,0.396,1.8,Dose-dependent effect,4.52,5.39,Dose-dependent effect,Dose-dependent effect,Dose-dependent effect,Dose-dependent effect,Dose-dependent effect,Dose-dependent effect,4.53,Dose-dependent effect,Dose-dependent effect,0.164,2500,Dose-dependent effect,2.5,–,inhibition (Liver [18]): Active; inhibition [19]: Active
COC1=C(OC)C(=O)C(CCCCCCCCCC[P+](c2ccccc2)(c2ccccc2)c2ccccc2)=C(C)C1=O.CS(=O)(=O)[O-] [MITOQUINONE MESYLATE],–,–,–,–,–,–,–,–,–,–,–,–,–,–,–,–,–,–,–,Non-Toxic,inhibition (Rattus norvegicus [23]): inactive; inhibition [19]: inactive
CS(=O)(=O)[O-].O=C(/C=C/c1cc(O)c(O)c(O)c1)NCCCCCCCCCC[P+](c1ccccc1)(c1ccccc1)c1ccccc1,Dose-dependent effect,0.377,1.4,Dose-dependent effect,5.12,5.60,Dose-dependent effect,Dose-dependent effect,Dose-dependent effect,Dose-dependent effect,Dose-dependent effect,Dose-dependent effect,4.86,Dose-dependent effect,Dose-dependent effect,0.057,3500,Dose-dependent effect,5,Non-Toxic,Activity (Liver [24]): 25 mV; inhibition (Liver [25]): Active; inhibition (Rattus norvegicus [26]): Active; inhibition (Liver [27]): Active; inhibition (Liver [18]): Active
CS(=O)(=O)[O-].O=C(/C=C/c1ccc(O)c(O)c1)NCC[P+](c1ccccc1)(c1ccccc1)c1ccccc1,Dose-dependent effect,0.572,3.7,Dose-dependent effect,4.48,5.35,–,Dose-dependent effect,Dose-dependent effect,Dose-dependent effect,Dose-dependent effect,Dose-dependent effect,4.45,Dose-dependent effect,Dose-dependent effect,0.166,600,Dose-dependent effect,1.5,–,inhibition (Liver [25]): Active
CS(=O)(=O)[O-].O=C(/C=C/c1cc(O)c(O)c(O)c1)NCCCCCCCC[P+](c1ccccc1)(c1ccccc1)c1ccccc1,Dose-dependent effect,0.423,1,Dose-dependent effect,5.06,5.64,Dose-dependent effect,Dose-dependent effect,Dose-dependent effect,Dose-dependent effect,Dose-dependent effect,Dose-dependent effect,4.83,Dose-dependent effect,Dose-dependent effect,0.046,3900,Dose-dependent effect,4.5,Non-Toxic,Activity (Liver [24]): 25 mV; inhibition (Liver [25]): Active; inhibition (Rattus norvegicus [26]): Active
CS(=O)(=O)[O-].O=C(/C=C/c1ccc(O)c(O)c1)NCCCCCCCC[P+](c1ccccc1)(c1ccccc1)c1ccccc1,Dose-dependent effect,0.345,1.2,Dose-dependent effect,4.55,5.55,Dose-dependent effect,Dose-dependent effect,Dose-dependent effect,Dose-dependent effect,Dose-dependent effect,Dose-dependent effect,4.55,Dose-dependent effect,Dose-dependent effect,0.17,5100,Dose-dependent effect,5.7,Non-Toxic,Activity (Liver [24]): 10 mV; inhibition (Rattus norvegicus [26]): Active
O=C(O)/C=C/c1ccc(O)c(O)c1 [CAFFEIC ACID],–,–,–,–,4.75,5.47,–,–,–,–,–,–,4.74,–,–,0.168,–,–,–,–,–
O=C(O)CN(CCN(CC(=O)O)CC(=O)O)CC(=O)O,–,–,–,–,–,–,–,–,–,–,–,–,–,–,–,–,–,–,–,–,inhibition [19]: Active
